From publication PMC8585696 (Immunity, 2021)

Tests used:
[1] = test system: human platelets (platelet-rich plasma); assay: platelet aggregation assay; type: cell-based; conditions: collagen 2.5 μg/mL or increasing candidalysin, 5 min, Figure S4G
GP1bα [2] = conditions: through the A1 domain; ref Azuma et al., 1991; cited from earlier work
C57BL/6 mice [3] = assay: BALF inflammatory cell counts; type: in vivo, mouse; conditions: C. albicans intranasal, inhibitor 10 or 20 μg/kg i.p., Figure 2I
C57BL/6 mice [4] = assay: cytokines from lung by ELISA; type: in vivo, mouse
Outline: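 C57BL/6 mice received 1 × 10^5 viable C. albicans intranasally every other day for 8 challenges. Fungal cells were thawed (>95% viable), washed and suspended in normal saline. Dkk-1 inhibitor (10 or 20 μg/kg) or recombinant mouse Dkk-1 (5 μg/kg) was given i.p. at each challenge. Lungs were taken 24 h after the last challenge, and cytokines in lung homogenate supernatants were measured by ELISA (TMB, 450 nm).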

C. albicans = assay: lung fungal burden; type: in vivo
Outline: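 Whole-lung C. albicans CFU was counted in C57BL/6 mice 24 h after the last of 8 intranasal challenges (1 × 10^5 viable cells in saline, every other day). Dkk-1 inhibitor or recombinant mouse Dkk-1 (5 μg/kg) was given i.p. together with each challenge.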

Dkk-1 = conditions: ref Chae et al., 2016; cited from earlier work
GP1bα [5] = assay: GP1bα pulldown from human platelet lysates; type: binding; conditions: 60 μg biotinylated bait, 1 h, 4°C, western blot; Figure 4E
C57BL/6 mice [6] = assay: airway hyperresponsiveness; type: in vivo, mouse; conditions: ece1Δ/Δ C. albicans intranasal; Dkk-1 5 μg/kg i.p.; Figure 3B
[7] = test system: GATA3^+ Th2 and RORγt^+ Th17 cells; assay: lung T cell quantitation by flow cytometry; type: in vivo, mouse; conditions: ece1Δ/Δ C. albicans intranasal; Dkk-1 5 μg/kg i.p.; Figures 3F, 3G
Outline: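 Mice were challenged with C. albicans (1 × 10^5 viable cells) intranasally every other day ×8, with recombinant mouse Dkk-1 (5 μg/kg i.p.) at each challenge, and analyzed 24 h after the final challenge. Erythrocytes in total lung cells were lysed with ACK. Cells were stained for live/dead, CD45, CD3 and CD4, split into 3 groups, fixed and permeabilized, then stained for T-bet, GATA3 or RORγt. Results are given as percentages and absolute counts.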

C57BL/6 mice [8] = assay: allergic airway disease overall; type: in vivo, mouse; conditions: intraperitoneal route, no fungus; data not shown

Question: Which “platelet aggregation in vitro” value [1] does the source give for collagen here?
Answer: in marked contrast to the activating GPIIb/IIIa ligand collagen

Question: For “VWF A1A2A3 tridomain: recombinant human VWF A1, A2, A3 domains (Q1238-G1874) expressed in HEK293”, which “binding of VWF fragment to GP1bα” value (GP1bα [2]) is on record?
Answer: binds GP1bα through the A1 domain

Question: For `NCC1CCN(c2nccc(-c3ccc4ccccc4c3)n2)CC1` [WAY 262611], which “BALF eosinophilia under Dkk-1 inhibitor” value (C57BL/6 mice [3]) is on record?
Answer: most notably reducing BALF eosinophilia

Question: And the “BALF inflammatory cell recruitment under Dkk-1 inhibitor” value (C57BL/6 mice [3]; dose-dependent)?
Answer: progressively reduced

Question: And the “secretion of IL-17 from whole lung under Dkk-1 inhibitor” value (C57BL/6 mice [4]; C. albicans intranasal, inhibitor 10 or 20 μg/kg i.p., Figure 2J)?
Answer: inhibited secretion of IL-17

Question: What about the “secretion of IL-1β, IL-6 and TNF under Dkk-1 inhibitor” value (C57BL/6 mice [4]; C. albicans intranasal, inhibitor 10 or 20 μg/kg i.p., Figure 2K) of the same molecule?
Answer: not significantly affected

Question: And the “lung fungal burden under Dkk-1 inhibitor” value (C. albicans; C. albicans intranasal, inhibitor i.p., Figure 2N)?
Answer: markedly elevated lung fungal burdens

Question: What about the “block of Dkk-1 in vivo” value (Dkk-1) of the same molecule?
Answer: previously shown to block this peptide in vivo

Question: For “IFKIIISKIQIVMGLNGIPIKVAGSQNIGMI [scrambled control (SC) peptide]”, which “association with GP1bα from human platelet lysates” value (GP1bα [5]) is on record?
Answer: but not its scrambled control peptide

B1: Dkk-1: recombinant mouse Dkk-1 (5897-DK-010, R&D systems), Wnt pathway antagonist (protein, UniProt O54908 32-272, looked up)
Dickkopf-related protein 1: TLNSVLINSNAIKNLPPPLGGAGGQPGSAVSVAPGVLYEGGNKYQTLDNYQPYPCAEDEECGSDEYCSSPSRGAAGVGGVQICLACRKRRKRCMRHAMCCPGNYCKNGICMPSDHSHFPRGEIEESIIENLGNDHNAAAGDGYPRRTTLTSKIYHTKGQEGSVCLRSSDCAAGLCCARHFWSKICKPVLKEGQVCTKHKRKGSHGLEIFQRCYCGEGLACRIQKDHHQASNSSRLHTCQRH
Question: What does the source list for B1?
Answer: airway hyperresponsiveness with exogenous Dkk-1 (C57BL/6 mice [6]): significantly enhanced airway hyperresponsiveness; secretion of lung Th2 cytokines, especially IL-4, and IL-17 with exogenous Dkk-1 (C57BL/6 mice [4]; ece1Δ/Δ C. albicans intranasal, Dkk-1 5 μg/kg i.p., Figure 3D): markedly enhanced; secretion of innate pro-inflammatory cytokines with exogenous Dkk-1 (C57BL/6 mice [4]; ece1Δ/Δ C. albicans intranasal, Dkk-1 5 μg/kg i.p., Figure 3E): did not influence the secretion of innate pro-inflammatory cytokines; recruitment to lung of GATA3^+ Th2 and RORγt^+ Th17 cells with exogenous Dkk-1 [7]: markedly increase recruitment to lung; fungal lung burden with exogenous Dkk-1 (C. albicans; ece1Δ/Δ C. albicans intranasal, Dkk-1 5 μg/kg i.p., Figure 3H): significantly reduced; indices of allergic airway disease, Dkk-1 alone (C57BL/6 mice [8]): no effect on any index of allergic airway disease
